The nature of data set [1]: Permeability of compound at 100 ug/ml after 10 hrs by PAMPA assay. The settings on record: read-out: permeability. It counts as ADME.
For data set [2], the system named is PC-12. The experiment in a line: Induction of rat PC12 cell proliferation at 0.5 to 50 uM after 72 hrs by microscopic analysis. It counts as functional, cell-based. In a few lines: (§1)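 Undifferentiated PC12 cells cultured 72 h with compound at 0.5–50 µM (images at 10 µM) or with NGF 50 ng/ml, then examined under a digital microscope.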
In data set [3] the test system is PC-12. The experiment in a line: Induction of rat PC12 cell proliferation at 10 uM after 72 hrs by microscopic analysis. It counts as functional, cell-based. In a few lines: as §1
Data set [4] has as its system SH-SY5Y. The experiment in a line: Neuroprotective activity against t-BuOOH-induced oxidative stress in human SH-SY5Y cells assessed as inhibition ROS accumulation pre-incubated for 24 hrs before t-BuOOH challnge for 30 mins by DCFH-DA probe based fluorescence assay. It counts as functional, cell-based. In a few lines:
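SH-SY5Y cells; test agents at 1–0.01 µM, oxidative stress induced by tert-butyl hydroperoxide; intracellular ROS read by DCFH-DA fluorescence; at least three independent experiments in sextuplicate; EC50 derived.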

In data set [5] the test system is PC-12. The experiment in a line: Cytotoxicity against rat undifferentiated PC12 cells at 0.5 to 50 uM after 72 hrs by MTT assay. It counts as cell-based. The settings on record: pc-12, 72 h.
A short description of data set [6]: Metabolic stability in Sprague-Dawley rat liver microsomes assessed as metabolic rate constant at 100 uM up to 180 mins by HPLC-UV analysis. The settings on record: 3 h.
Data set [7] concerns Mus musculus. Nature of the data set: Toxicity in C57BL/6 mouse assessed as mortality at 677 to 2000 mg/kg, ig measured continuously during first 4 hrs, intermittently for following 24 hrs and occasionally thereafter for 14 consecutive days. It counts as organism-based. The settings on record: in vivo, po. In short, it runs like this:
(§2)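 Adult C57BL/6 mice, 12 weeks old, given single intragastric doses of 0, 677, 1333 or 2000 mg/kg (n = 6 per dose, 3 male and 3 female). Abnormal behaviour and deaths observed continuously for the first 4 h, intermittently over the next 24 h, then occasionally for 14 days to catch delayed effects.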

A short description of data set [8]: Half life in Sprague-Dawley rat liver microsomes at 100 uM up to 180 mins by HPLC-UV analysis. The settings on record: microsomes.
The test system of data set [9] is Mus musculus. The experiment in a line: Toxicity in C57BL/6 mouse assessed as macroscopic abnormalities of liver at 677 to 2000 mg/kg, ig after 14 consecutive days. It counts as organism-based. The settings on record: in vivo, po.
Data set [10] deals with Mus musculus. Nature of the data set: Toxicity in C57BL/6 mouse assessed as macroscopic abnormalities of kidney at 677 to 2000 mg/kg, ig after 14 consecutive days. It counts as organism-based. The settings on record: in vivo, po.
For data set [11], the system named is Mus musculus. Nature of the data set: Toxicity in C57BL/6 mouse assessed as macroscopic abnormalities of lung at 677 to 2000 mg/kg, ig after 14 consecutive days. It counts as organism-based. The settings on record: in vivo, po, 336 h.
Data set [12] has as its system Mus musculus. Nature of the data set: Toxicity in C57BL/6 mouse assessed as abnormal behavior at 677 to 2000 mg/kg, ig measured continuously during first 4 hrs, intermittently for following 24 hrs and occasionally thereafter for 14 consecutive days. The settings on record: in vivo, po. It counts as organism-based. In a few lines: as §2
The subject of data set [13] is Mus musculus. Nature of the data set: Toxicity in C57BL/6 mouse assessed as macroscopic abnormalities of intestine at 677 to 2000 mg/kg, ig after 14 consecutive days. It counts as organism-based. The settings on record: in vivo, po.
Data set [14] concerns Mus musculus. The experiment in a line: Induction of cell proliferation in C57BL/6 mouse hippocampal neurons in CA2 region assessed as BrdU-incorporation at 0.5 uL/hr, icv for 7 days by immunohistochemical analysis (reference value: 2.4%). It counts as functional.
For data set [15], the system named is Mus musculus. Nature of the data set: Induction of cell proliferation in C57BL/6 mouse hippocampal neurons in CA2 region assessed as BrdU-incorporation at 30 mg/kg, po administered via gavage for 7 days by immunohistochemical analysis (reference value: 2.4%). It counts as functional. In a few lines: (§3)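 C57BL/6 mice, 12 weeks old, n = 6, individually housed beforehand without wheels. Compound gavaged 30 mg/kg/day for 7 days with daily IP BrdU 50 mg/kg; BrdU+ cells counted by immunohistochemistry per hippocampal volume; two-way ANOVA.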

Data set [16] concerns Mus musculus. Nature of the data set: Induction of cell proliferation in C57BL/6 mouse hippocampal neurons in CA3 region assessed as BrdU-incorporation at 30 mg/kg, po administered via gavage for 7 days by immunohistochemical analysis (reference value: 1.5%). It counts as functional. In short, it runs like this: as §3
Data set [17] relates to Mus musculus. Nature of the data set: Toxicity in C57BL/6 mouse assessed as macroscopic abnormalities of heart at 677 to 2000 mg/kg, ig after 14 consecutive days. It counts as organism-based. The settings on record: in vivo, po.
In data set [18] the test system is Mus musculus. The experiment in a line: Toxicity in C57BL/6 mouse assessed as histological abnormalities of brain at 2000 mg/kg, ig after 14 consecutive days by hematoxylin/eosin dye-based microscopic analysis. It counts as organism-based. The settings on record: in vivo, po, 336 h. In short, it runs like this: (§4)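 Adult C57BL/6 mice, 12 weeks old, single intragastric doses of 0, 677, 1333 or 2000 mg/kg (n = 6 per dose, 3 male/3 female); behaviour and mortality observed over 14 days; liver, heart, lung and brain examined by HE staining at 2000 mg/kg.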

In data set [19] the test system is Mus musculus. The experiment in a line: Induction of cell proliferation in C57BL/6 mouse hippocampal neurons in CA1 region assessed as BrdU-incorporation at 0.5 uL/hr, icv for 7 days by immunohistochemical analysis (reference value: 3.2%). It counts as functional.
Data set [20] deals with Mus musculus. The experiment in a line: Toxicity in C57BL/6 mouse assessed as effect on food intake at 677 to 2000 mg/kg, ig measured continuously during first 4 hrs, intermittently for following 24 hrs and occasionally thereafter for 14 consecutive days. It counts as organism-based. The settings on record: in vivo, po.
Data set [21] has as its system Mus musculus. Nature of the data set: Toxicity in C57BL/6 mouse assessed as macroscopic abnormalities of spleen at 677 to 2000 mg/kg, ig after 14 consecutive days. The settings on record: in vivo, po. It counts as organism-based.
Data set [22] deals with Mus musculus. Nature of the data set: Toxicity in C57BL/6 mouse assessed as macroscopic abnormalities of stomach at 677 to 2000 mg/kg, ig after 14 consecutive days. It counts as organism-based. The settings on record: in vivo, po.
For data set [23], the system named is Mus musculus. The experiment in a line: Induction of cell proliferation in C57BL/6 mouse hippocampal neurons in CA3 region assessed as BrdU-incorporation at 0.5 uL/hr, icv for 7 days by immunohistochemical analysis (reference value: 1.4%). It counts as functional.
Data set [24] concerns Mus musculus. Nature of the data set: Induction of cell proliferation in C57BL/6 mouse hippocampal neurons in CA1 region assessed as BrdU-incorporation at 30 mg/kg, po administered via gavage for 7 days by immunohistochemical analysis (reference value: 2.3%). It counts as functional. In a few lines: as §3
Data set [25] concerns Mus musculus. Nature of the data set: Toxicity in C57BL/6 mouse assessed as histological abnormalities of heart at 2000 mg/kg, ig after 14 consecutive days by hematoxylin/eosin dye-based microscopic analysis. The settings on record: in vivo, po. It counts as organism-based. In short, it runs like this:
as §4

Data set [26] deals with Mus musculus. Nature of the data set: Toxicity in C57BL/6 mouse assessed as histological abnormalities of liver at 2000 mg/kg, ig after 14 consecutive days by hematoxylin/eosin dye-based microscopic analysis. It counts as organism-based. The settings on record: in vivo, po, 336 h. In short, it runs like this:
as §4

For data set [27], the system named is Mus musculus. The experiment in a line: Toxicity in C57BL/6 mouse assessed as histological abnormalities of lung at 2000 mg/kg, ig after 14 consecutive days by hematoxylin/eosin dye-based microscopic analysis. It counts as organism-based. The settings on record: in vivo, po, 336 h. In short, it runs like this: as §4
The subject of data set [28] is Mus musculus. Nature of the data set: Induction of cell proliferation in C57BL/6 mouse hippocampal neurons in DG region assessed as BrdU-incorporation at 30 mg/kg, po administered via gavage for 7 days by immunohistochemical analysis (reference value: 2.2%). It counts as functional. In a few lines: as §3
Data set [29] relates to Mus musculus. Nature of the data set: Toxicity in C57BL/6 mouse assessed as effect on water intake at 677 to 2000 mg/kg, ig measured continuously during first 4 hrs, intermittently for following 24 hrs and occasionally thereafter for 14 consecutive days. It counts as organism-based. The settings on record: in vivo, po.
Data set [30] has as its system Mus musculus. Nature of the data set: Induction of cell proliferation in C57BL/6 mouse hippocampal neurons in DG region assessed as BrdU-incorporation at 0.5 uL/hr, icv for 7 days by immunohistochemical analysis (reference value: 7.8%). It counts as functional.
For data set [31], the system named is Mus musculus. Nature of the data set: Toxicity in C57BL/6 mouse assessed as effect on body weight at 677 to 2000 mg/kg, ig measured continuously during first 4 hrs, intermittently for following 24 hrs and occasionally thereafter for 14 consecutive days. It counts as organism-based. The settings on record: in vivo, po.

Active and inactive are the calls of the source. The calls are words filed in the database; no cut-off is given here.

Take `Oc1cccc2ccc(-c3cc4cc(F)ccc4[nH]3)nc12`: the Papp at 10 h, 100 ug/ml in data set [1] was determined as 10.6 ×10⁻⁶ cm/s.

For `Oc1cccc2ccc(-c3cc4ccc5c(c4[nH]3)OCO5)nc12`, the outcome in data set [2] and in data set [3] was Active.

For `CN(C)CCCN1c2ccccc2Sc2ccc(Cl)cc21` [CHLORPROMAZINE], the Papp at 10 h, 100 ug/ml in data set [1] is 5.9 ×10⁻⁶ cm/s.

With `Oc1c(Cl)cc(Cl)c2ccc(-c3cc4cc(Cl)ccc4[nH]3)nc12` [listing 1 of 2 here], the outcome in [2] and in data set [3] was Active.

Turning to `Oc1c(Cl)cc(Cl)c2ccc(-c3cc4cc(Cl)ccc4[nH]3)nc12` [listing 2 of 2 here], the EC50 in data set [4] turned out to be 0.82 µM. Besides, the Activity entry in data set [5] is given as “Non-Toxic”. The Papp at 10 h, 100 ug/ml in data set [1] was found to be 5.6 ×10⁻⁶ cm/s.

Turning to `Oc1c(Cl)cc(Cl)c2ccc(-c3cc4cc5c(cc4[nH]3)OCO5)nc12`, the EC50 in data set [4] was determined as 0.33 µM. The Activity entry in [5] was “Non-Toxic”. Besides, in data set [1], the Papp at 10 h, 100 ug/ml was 4.9 ×10⁻⁶ cm/s.

As to `Oc1c(Cl)cc(Cl)c2ccc(-c3cc4cc(F)ccc4[nH]3)nc12`, the outcome in data set [2] was inactive. Moreover, in data set [1], the Papp at 10 h, 100 ug/ml came out at 5.3 ×10⁻⁶ cm/s.

As to `Oc1ccc2[nH]c(-c3ccc4c(Cl)cc(Cl)c(O)c4n3)cc2c1`, in data set [4], the EC50 was 0.1 µM. The Activity entry in [5] is “Non-Toxic”. Moreover, in data set [1], the Papp at 10 h, 100 ug/ml worked out at 10.2 ×10⁻⁶ cm/s.

As to `C[C@]12CC[C@H]3[C@@H](CCC4=CC(=O)CC[C@@]43C)[C@@H]1CC[C@@H]2O` [TESTOSTERONE], the K in [6] was determined as 0.3132 min⁻¹.

`Cl.Oc1cccc2ccc(-c3cc4ccc5c(c4[nH]3)OCO5)nc12`: the Activity entry in data set [7], in data set [9], in data set [10], in data set [11], in data set [12] and in data set [13] was “Non-Toxic” each time. For the same molecule, the Activity in [14] is 56.1%; in data set [15], 7.5%; in [16], 3.9%; in [17] it was “Non-Toxic”; in [18], “Non-Toxic”; in [19] it was 61.9%. In addition, the Activity entry was “Non-Toxic” in data set [20]; “Non-Toxic” in data set [21]; “Non-Toxic” in [22]; 49.3% in [23]; 8% in data set [24]; “Non-Toxic” in data set [25]. The Activity entry in [26] is “Non-Toxic”; in data set [27], “Non-Toxic”; in data set [28], 7.6%; in [29], “Non-Toxic”; in [30] it was 43.6%; in data set [31], “Non-Toxic”. Moreover, the half-life at 3 h, 100 µM in data set [8] was 58.6 min. Besides, in [6], the K came out at 0.01183 min⁻¹.

In the case of `Oc1ccc2[nH]c(-c3cc(Cl)c(O)c4ncccc34)cc2c1`, the Activity entry in [5] was “Toxic”. Further, the Papp at 10 h, 100 ug/ml in data set [1] was 6.8 ×10⁻⁶ cm/s.

With `Oc1c(Cl)cc(Cl)c2ccc(-c3cc4ccccc4[nH]3)nc12`, the result in data set [2] was inactive. For the same molecule, in [1], the Papp at 10 h, 100 ug/ml was 6.6 ×10⁻⁶ cm/s.

(Values after ChEMBL document CHEMBL4118104, “Design, Synthesis, and Evaluation of Orally Bioavailable Quinoline-Indole Derivatives as Innovative Multitarget-Directed Ligands: Promotion of Cell Proliferation in the Adult Murine Hippocampus for the Treatment of Alzheimer's Disease” (J Med Chem, 2018).)
